# NPY1 pot ag: NPY-Y1 receptor potentiators or agonists, primary screen, cell-based; Neuropeptide Y receptor type 1 (Homo sapiens), P25929; NPY-Y1 expressing cells, potentiator/agonist activation; activation, % at 3.6 µM; 220,000 tested, 0.37% active; AID 1304, 2008; in the data active = activation above about 33%, passing the limit was not always enough;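 note: cells stimulated with NPY at EC10 then isoproterenol at EC100; 0% = low agonist plus stimulus and 100% = saturating agonist plus stimulus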
# Target sequence (P25929 whole entry, looked up): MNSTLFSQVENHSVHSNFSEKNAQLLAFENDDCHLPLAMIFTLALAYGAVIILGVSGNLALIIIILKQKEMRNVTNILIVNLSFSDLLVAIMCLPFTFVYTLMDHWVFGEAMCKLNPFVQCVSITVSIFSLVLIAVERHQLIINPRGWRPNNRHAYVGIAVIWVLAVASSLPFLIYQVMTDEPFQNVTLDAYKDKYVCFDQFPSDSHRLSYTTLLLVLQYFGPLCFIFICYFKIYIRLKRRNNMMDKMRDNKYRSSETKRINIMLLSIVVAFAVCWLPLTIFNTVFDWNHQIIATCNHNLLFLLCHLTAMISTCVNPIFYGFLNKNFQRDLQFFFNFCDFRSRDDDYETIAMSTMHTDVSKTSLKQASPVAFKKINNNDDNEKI
# EP2 modulator: EP2 receptor modulators, cAMP readout, primary screen, cell-based, HTRF cAMP, PGE2 stimulation. EP2-expressing cells, cAMP HTRF FRET, PGE2 co-stimulation. 260,000 tested, 0.83% active. AID 940, 2007. induction, % at 25 µM;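 active = compounds whose cAMP rise, as percent of the full-agonist control response, exceeds 60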;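 note: rat C6 glioma line stably carrying human EP2 under a CMV promoter; the protocol text gives 20 µM as final concentration; 100% = response of wells given 1 µM PGE2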
# EP2 antag: human EP2 receptor antagonists, primary screen, TR-FRET cAMP, C6 glioma cells; Prostaglandin E2 receptor EP2 subtype (Homo sapiens), P43116; C6 glioma cells expressing human EP2; cells stimulated with saturating PGE2; inhibition, % at 25 µM; 260,000 tested, 0.52% active; AID 1422, 2008;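 active = percent inhibition above 40 after rounding to a whole number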;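 note: rat C6 glioma host cells with rolipram phosphodiesterase inhibitor present; the protocol text gives 20 µM as final concentration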
# NPY-Y2 antag: NPY-Y2 receptor antagonists, primary screen, cell-based. Neuropeptide Y receptor type 2 (Homo sapiens), P49146. NPY-Y2 expressing cells, antagonist mode. inhibition, % at 2.7 µM. 140,000 tested, 0.99% active. AID 793, 2007; in the data active = inhibition above about 17%;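 note: 0% = vehicle with agonist challenge and 100% = reference antagonist with challenge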
# Target sequence (P49146 whole entry, looked up): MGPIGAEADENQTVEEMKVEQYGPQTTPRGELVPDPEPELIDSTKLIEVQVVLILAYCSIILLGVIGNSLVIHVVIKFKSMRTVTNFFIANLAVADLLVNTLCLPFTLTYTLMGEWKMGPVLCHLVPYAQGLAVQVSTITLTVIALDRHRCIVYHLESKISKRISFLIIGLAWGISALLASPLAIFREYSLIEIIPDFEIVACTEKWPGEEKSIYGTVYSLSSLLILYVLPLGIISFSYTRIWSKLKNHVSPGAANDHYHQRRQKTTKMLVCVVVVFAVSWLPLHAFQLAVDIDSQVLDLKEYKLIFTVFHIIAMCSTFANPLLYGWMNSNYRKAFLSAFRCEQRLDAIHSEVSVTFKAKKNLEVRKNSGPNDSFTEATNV
# NPY2 pot ag: NPY-Y2 potentiators or agonists, primary screen, cell-based; Neuropeptide Y receptor type 2 (Homo sapiens), P49146; cells expressing NPY-Y2, potentiator/agonist read-out; activation, % at 3.6 µM; 220,000 tested, 0.45% active; AID 1359, 2008; in the data active = activation above about 27%;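 note: cells stimulated with NPY near EC25 plus isoproterenol at EC100; 0% = vehicle plus submaximal agonist and 100% = vehicle plus saturating agonist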
# NPY-Y1 antag: NPY-Y1 receptor antagonists, primary screen, cell-based; 200,000 tested, 1% active; inhibition, % at 3.6 µM; HEK293-CNG Y1 cells, membrane potential fluorescence; NPY at EC95, then isoproterenol; Neuropeptide Y receptor type 1 (Homo sapiens), P25929;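 active = inhibition above the campaign mean inhibition of all tested compounds plus 3 SD, cut at about 20% in these data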;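 note: 0% = DMSO wells given NPY plus isoproterenol and 100% = isoproterenol alone without NPY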
#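 Test system – HEK293 Y1/CNG channel cell line · Also added – NPY agonist 25 nM, then isoproterenol 1 µM plus Ro 20-1724 25 µM · Compound dosing – one concentration, 3.6 µM, in 0.4% DMSO · Schedule – compound incubation 1 h at room temperature, readout 45 min post-stimulation · Technique – fluorescence, membrane potential probe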
# NPY-Y2 pot conf: NPY-Y2 potentiators or agonists, confirmation, cell-based; activation, % at 3.6 µM; shares compounds with NPY2 pot ag; cell-based NPY-Y2 potentiator/agonist assay; 450 tested, 20% active; in the data active = activation above about 33%
# NPY-Y1 potentiator: NPY-Y1 potentiators or agonists, counter-screen for NPY-Y2 potentiator project, cell-based, fluorescence | shares compounds with NPY2 pot ag | Y1 HEK293-CNG cells, membrane potential fluorescence | activation, % at 3.6 µM | 450 tested, 20% active | AID 1651, 2009; in the data active = activation above about 45%;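 note: cells stimulated with submaximal NPY then isoproterenol with phosphodiesterase inhibitor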
# NPY-Y1 ag 2: NPY-Y1 direct agonists, selectivity assay for NPY-Y2 potentiator project, cell-based, fluorescence. shares compounds with NPY2 pot ag. HEK293 Y1-CNGC, membrane potential fluorescence, agonism. activation, % at 3.6 µM. 450 tested, 37% active. AID 1702, 2009;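 active = activation above the mean of DMSO-only control wells plus 3 SD, cut at about 18% in these data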;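 note: cells stimulated with 1 µM isoproterenol plus the PDE inhibitor Ro 20-1724; 0% = isoproterenol with DMSO and no NPY and 100% = 40 nM NPY; Y1 agonists lower the membrane potential dye signal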
# CNGC inhibitor: CNGC cAMP sensor activity inhibitors, counter-screen for NPY-Y2 potentiator project, cell-based, HEK293-CNG parental, membrane potential fluorescence; isoproterenol cAMP; AID 1703, 2009; shares compounds with NPY2 pot ag; 450 tested, 32% active; inhibition, % at 3.6 µM;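 active = inhibition above the control-well mean plus 3 SD of those wells, cut at about 22% in these data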;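 note: 0% = DMSO with isoproterenol and 100% = DMSO without isoproterenol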
# Y2 agonist ctr: NPY-Y2 direct agonists, counter-screen for NPY-Y2 potentiator project, cell-based, fluorescence. shares compounds with NPY2 pot ag. HEK293 Y2/CNGC cells, membrane potential fluorescence, agonist mode. activation, % at 3.6 µM. 450 tested, 56% active. AID 1710, 2009;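 active = activation above the mean of solvent-only control wells plus 3 SD, cut at about 10% in these data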;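 note: cells stimulated by isoproterenol with no NPY added so direct agonism is tested; 0% = DMSO with isoproterenol alone and 100% = NPY at EC100 plus isoproterenol; agonism lowers probe fluorescence through less cAMP and CNG channel opening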
# Starred values were filed as active, the others as inactive; · = no result given. Rows were chosen to be rich in hits. Some 2.8% of all compounds tested hit in one or more screens of this group.
SMILES,NPY1 pot ag,EP2 modulator,EP2 antag,NPY-Y2 antag,NPY2 pot ag,NPY-Y1 antag,NPY-Y2 pot conf,NPY-Y1 potentiator,NPY-Y1 ag 2,CNGC inhibitor,Y2 agonist ctr
CCOC(=O)c1c(NC(=O)CSc2ncc(C#N)c(N)n2)sc(C)c1C,·,-2.3,16.9,·,·,·,·,·,·,·,·
O=C(/C=C/c1ccc([N+](=O)[O-])cc1)NCCc1ccc(F)cc1,9.2,-91.7,4.4,·,46.3*,2.2,0.3,-1.6,-4.5,-1.5,9.3
Cc1ccccc1OCC(O)CN1CCC(C)CC1 (centres undefined),31.2,-18.2,5.1,·,36.6*,-3.7,21.4,33.7,19.4*,3.4,41.9*
Cc1ccc(C(=O)Nc2ccccc2Sc2ccccc2)cc1,0.5,49.0,7.7,3.6,-6.7,7.2,·,·,·,·,·
Cc1nnc(SC2CC(=O)N(c3ccccc3)C2=O)s1 (centres undefined),9.9,26.5,6.2,-0.4,-14.8,-1.3,·,·,·,·,·
S=C(NNc1nc(N2CCCCC2)nc(N2CCCCC2)n1)NC1CCCCC1,·,42.9,20.6,·,·,·,·,·,·,·,·
CC(C)c1ccc(-c2nnn(CCC#N)n2)cc1,1.2,-19.8,6.0,·,-9.9,1.9,·,·,·,·,·
O=C(Nc1ccccc1N1CCOCC1)c1cccc([N+](=O)[O-])c1,23.6,2.4,10.5,3.0,3.8,-2.9,·,·,·,·,·
CCc1nn(CC(=O)N2CCN(c3ccccc3F)CC2)c(=O)c2cc3ccsc3n12,·,-6.0,·,·,·,·,·,·,·,·,·
Cc1cccc2sc(NC(=O)C3CCN(S(=O)(=O)c4cc([N+](=O)[O-])ccc4Cl)CC3)nc12,27.6,-10.3,14.2,-0.7,40.4*,-5.3,29.0,22.0,23.7*,18.4,41.4*
Cc1cccc(C)c1NS(=O)(=O)c1ccc(NC(=O)c2ccc(Cl)c([N+](=O)[O-])c2)cc1,28.8,-84.9,5.0,-1.2,38.1*,-10.7,34.6*,40.9,36.6*,29.0*,42.6*
CCc1cccc(Nc2cc(C)nc3ncnn23)c1,-7.3,39.6,5.0,2.1,8.7,6.3,·,·,·,·,·
CC(=O)c1ccc(NC(=O)C2CCCN(C(=O)c3ccc(Cl)cc3)C2)cc1 (centres undefined),18.6,-60.8,2.3,·,28.2*,-8.5,32.4,38.5,29.0*,30.1*,30.1*
O=C(Cn1cnc([N+](=O)[O-])c1)Nc1cc(Oc2ccc(Cl)cc2Cl)cc([N+](=O)[O-])c1,22.3,17.0,5.7,-6.0,34.3*,-4.8,35.2*,37.9,30.6*,40.2*,51.5*
COc1ccc(/C=C/C(=O)NCCCc2ccccc2)cc1,-25.0,-73.5,11.3,10.9,1.2,15.4,·,·,·,·,·
c1ccc2c(-c3csc(-c4ccncc4)n3)c[nH]c2c1,34.0,-27.3,7.1,·,33.4*,-10.9,28.0,53.4*,50.7*,38.6*,33.8*
Cc1nnc(SCC(=O)N(C2CCCCC2)C2CCCCC2)[nH]c1=O,·,35.2,11.4,·,·,·,·,·,·,·,·
Cc1cc(C)c(C#N)c(SCC(=O)Nc2cc(Cl)ccc2C)n1,·,4.7,10.0,·,·,·,·,·,·,·,·
CCOC(Cn1c(SCc2cc(C(C)=O)ccc2OC)nc2ccccc2c1=O)OCC,-7.4,18.8,30.2,1.2,-6.5,3.1,·,·,·,·,·
O=C(/C=C/c1cccc(C(F)(F)F)c1)Nc1cccc(C(F)(F)F)c1,32.6,5.3,0.2,-1.7,36.1*,-12.4,18.9,23.4,24.7*,32.7*,15.6*
CN(C)c1cccc2c1C(=O)c1ccccc1C2=O,16.8,-16.8,10.0,-5.7,33.0*,-5.4,34.1*,42.4,26.5*,25.8*,29.1*
N#C/C(=N\Nc1ccc(Cl)cc1)C(=O)c1ccccc1,34.9,-41.1,16.6,-0.5,47.3*,-12.1,19.1,-3.0,6.6,0.7,19.8*
CN(C)C=Nc1ncc2c3ccccc3n(CCN(C)C)c2c1C#N,-36.8,-8.0,15.3,1.6,100.8*,-3.3,-7.2,-11.3,-22.5,-11.6,-14.6
CCCOc1ccc(CCC(=O)N/N=C/c2ccco2)cc1,8.3,2.3,6.6,·,99.9*,·,2.0,3.0,-4.8,1.4,6.3
CCCCOc1ccc(CCC(=O)N/N=C/c2ccco2)cc1,-0.8,-0.9,8.2,·,-9.6,·,·,·,·,·,·
SMILES,NPY1 pot ag,EP2 modulator,EP2 antag,NPY-Y2 antag,NPY2 pot ag,NPY-Y1 antag,NPY-Y2 pot conf,NPY-Y1 potentiator,NPY-Y1 ag 2,CNGC inhibitor,Y2 agonist ctr
O=C(NCCc1cccc(Cl)c1)c1ccc(Cl)c([N+](=O)[O-])c1,27.0,-21.0,10.3,4.3,35.0*,3.5,20.2,31.7,21.9*,27.3*,25.5*
Cc1ccc([N+](=O)[O-])cc1N(CC(=O)Nc1ccc(S(=O)(=O)Nc2cccc(C(F)(F)F)c2)cc1)S(C)(=O)=O,25.1,-36.1,6.0,-7.4,44.6*,-14.7,43.3*,63.7*,57.8*,50.6*,53.2*
COCCN=c1scc(-c2cc(OC)ccc2OC)n1/N=C/c1c[nH]c2ccccc12,43.1,-46.8,5.9,-3.2,33.5*,-12.9,33.4*,48.7*,45.8*,37.3*,36.4*
COc1ccc(S(=O)(=O)Nc2ccc(S(=O)(=O)Nc3ccc(F)cc3)cc2)cc1C,30.4,-6.3,20.8,-5.3,33.8*,-7.1,24.8,37.4,26.9*,22.5*,21.1*
CC(C)C[C@H](NC(=O)c1nc[nH]c1C(=O)NC1CCN(C(=O)OC(C)(C)C)CC1)C(=O)OCc1ccccc1,30.1,-15.9,7.1,·,44.3*,-9.9,25.8,46.2*,19.6*,22.2*,20.8*
O=S(=O)(Nc1cccc2ccccc12)c1cccc2nonc12,18.9,-12.3,14.7,·,62.9*,·,-0.9,5.9,-3.2,-2.6,-2.5

# Bioassay records as filed in PubChem.
